Test results reported in ChEMBL document CHEMBL1811814, “Synthesis and evaluation of indole, pyrazole, chromone and pyrimidine based conjugates for tumor growth inhibitory activities--development of highly efficacious cytotoxic agents” (Eur J Med Chem, 2010).

Key:
Type in all cases: functional
SF-295 = assay: Growth inhibition of human SF295 cells
ACHN = assay: Growth inhibition of human ACHN cells assessed tumor cell growth at 10^-5 M; design: scale not given: the % may be the effect or the level left
Summary of the method: (§1)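 NCI 60-human-tumor-cell-line panel screen. Each compound was tested at a single concentration of 10^-5 M, and percent growth of tumor cells was recorded for each cell line. Growth inhibition was expressed from these percent-growth values.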

Malme-3M [1] = assay: Growth inhibition of human MALME-3M cells assessed tumor cell growth at 10^-5 M; design: scale not given: the % may be the effect or the level left; summary of the method: as §1
SF-268 = assay: Growth inhibition of human SF268 cells assessed tumor cell growth at 10^-5 M; design: scale not given: the % may be the effect or the level left; summary of the method: as §1
M14 = assay: Growth inhibition of human M14 cells assessed tumor cell growth at 10^-5 M; design: scale not given: the % may be the effect or the level left; summary of the method: as §1
[2] = Growth inhibition of human […] cells assessed tumor cell growth at 10^-5 M; design: scale not given: the % may be the effect or the level left; summary of the method: as §1
SK-OV-3 = assay: Growth inhibition of human SKOV3 cells assessed tumor cell growth at 10^-5 M; design: scale not given: the % may be the effect or the level left; summary of the method: as §1
A549 = assay: Growth inhibition of human A549 cells assessed tumor cell growth at 10^-5 M; design: scale not given: the % may be the effect or the level left; summary of the method: as §1
HCC 2998 = assay: Growth inhibition of human HCC2998 cells
SNB-19 = assay: Growth inhibition of human SNB19 cells assessed tumor cell growth at 10^-5 M; design: scale not given: the % may be the effect or the level left
Summary of the method: (§2)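 Single-dose screen at 10^-5 M across the 60 human tumor cell line panel, run to NCI standards. The value is the percent growth of each cell line in the presence of compound. Compounds active at this dose moved on to five-concentration testing (10^-4 to 10^-8 M).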

MCF7 = assay: Growth inhibition of human MCF7 cells assessed tumor cell growth at 10^-5 M; design: scale not given: the % may be the effect or the level left; summary of the method: as §1
SN12C = assay: Growth inhibition of human SN12C cells
COLO 205 = assay: Growth inhibition of human COLO205 cells assessed tumor cell growth at 10^-5 M; design: scale not given: the % may be the effect or the level left; summary of the method: as §1
IGROV-1 [3] = assay: Growth inhibition of human IGROV1 cells
Summary of the method: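 Follow-up panel testing at five concentrations (10^-4, 10^-5, 10^-6, 10^-7 and 10^-8 M) across the 60 human tumor cell lines. GI50 was obtained for each line from the concentration-response data, with the panel average GI50 also reported.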

Malme-3M [4] = assay: Growth inhibition of human MALME-3M cells
RXF 393 = assay: Growth inhibition of human RXF393 cells assessed tumor cell growth at 10^-5 M; design: scale not given: the % may be the effect or the level left; summary of the method: as §1
SNB-75 [5] = assay: Growth inhibition of human SNB75 cells
KM12 [6] = assay: Growth inhibition of human KM12 cells
[7] = Growth inhibition of human Hs 578T cells
NCI-H23 = assay: Growth inhibition of human NCI-H23 cells
MDA-MB-231 = assay: Growth inhibition of human MDA-MB-231 cells assessed tumor cell growth at 10^-5 M; design: scale not given: the % may be the effect or the level left; summary of the method: as §1
HT-29 [8] = assay: Growth inhibition of human HT-29 cells assessed tumor cell growth at 10^-5 M; design: scale not given: the % may be the effect or the level left; summary of the method: as §1
T47D [9] = assay: Growth inhibition of human T47D cells
SNB-75 [10] = assay: Growth inhibition of human SNB75 cells assessed tumor cell growth at 10^-5 M; design: scale not given: the % may be the effect or the level left; summary of the method: as §2
CCRF-CEM [11] = assay: Growth inhibition of human CCRF-CEM cells assessed tumor cell growth at 10^-5 M; design: scale not given: the % may be the effect or the level left; summary of the method: as §1
MDA-MB-468 [12] = assay: Growth inhibition of human MDA-MB-468 cells assessed tumor cell growth at 10^-5 M; design: scale not given: the % may be the effect or the level left; summary of the method: as §1
EKVX = assay: Growth inhibition of human EKVX cells assessed tumor cell growth at 10^-5 M; design: scale not given: the % may be the effect or the level left; summary of the method: as §1
SW-620 = assay: Growth inhibition of human SW620 cells
A498 = assay: Growth inhibition of human A498 cells assessed tumor cell growth at 10^-5 M; design: scale not given: the % may be the effect or the level left; summary of the method: as §1
HL-60(TB) [13] = assay: Growth inhibition of human HL-60(TB) cells assessed tumor cell growth at 10^-5 M; design: scale not given: the % may be the effect or the level left
Summary of the method: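 HL-60(TB), part of the 60-line panel, tested at a single concentration of 10^-5 M. The read-out is percent tumor cell growth relative to untreated growth.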

SK-MEL-5 = assay: Growth inhibition of human SK-MEL-5 cells assessed tumor cell growth at 10^-5 M; design: scale not given: the % may be the effect or the level left; summary of the method: as §1
KM12 [14] = assay: Growth inhibition of human KM12 cells assessed tumor cell growth at 10^-5 M; design: scale not given: the % may be the effect or the level left; summary of the method: as §1
IGROV-1 [15] = assay: Growth inhibition of human IGROV1 cells assessed tumor cell growth at 10^-5 M; design: scale not given: the % may be the effect or the level left; summary of the method: as §1
HT-29 [16] = assay: Growth inhibition of human HT-29 cells
DU-145 = assay: Growth inhibition of human DU145 cells
CCRF-CEM [17] = assay: Growth inhibition of human CCRF-CEM cells
T47D [18] = assay: Growth inhibition of human T47D cells assessed tumor cell growth at 10^-5 M; design: scale not given: the % may be the effect or the level left; summary of the method: as §2
OVCAR-5 = assay: Growth inhibition of human OVCAR5 cells assessed tumor cell growth at 10^-5 M; design: scale not given: the % may be the effect or the level left; summary of the method: as §1
UACC-62 [19] = assay: Growth inhibition of human UACC62 cells assessed tumor cell growth at 10^-5 M; design: scale not given: the % may be the effect or the level left; summary of the method: as §2
HL-60(TB) [20] = assay: Growth inhibition of human HL-60(TB) cells
NCI-H226 = assay: Growth inhibition of human NCI-H226 cells
MOLT-4 = assay: Growth inhibition of human MOLT4 cells assessed tumor cell growth at 10^-5 M; design: scale not given: the % may be the effect or the level left; summary of the method: as §1
UACC-62 [21] = assay: Growth inhibition of human UACC62 cells
U-251 = assay: Growth inhibition of human U251 cells
NCI-H460 = assay: Growth inhibition of human NCI-H460 cells
MDA-MB-468 [22] = assay: Growth inhibition of human MDA-MB-468 cells
[23] = read-out: LC50 (the source's name)

O=C1/C(=C\c2coc3ccccc3c2=O)c2ccccc2N1c1c(Cl)cccc1Cl
GI50 (SF-295): 4.2 µM | CC50 (SF-295; [23]): > 100 µM | Activity (ACHN): 54.64% | Activity (Malme-3M [1]): 83.75% | Activity (SF-268): 31.99% | Activity (M14): 43.38% | Activity [2]: 10.21% | Activity (SK-OV-3): 74.8% | Activity (A549): 26.65% | GI50 (HCC 2998): 4.2 µM | CC50 (HCC 2998; [23]): > 100 µM | Activity (SNB-19): 62.58% | Activity (MCF7): 31.61% | GI50 (SN12C): 3.3 µM | CC50 (SN12C; [23]): > 100 µM | Activity (COLO 205): 55.33% | GI50 (IGROV-1 [3]): 1600 nM | CC50 (IGROV-1 [3]; [23]): 97.9 µM | GI50 (Malme-3M [4]): 2400 nM | CC50 (Malme-3M [4]; [23]): > 100 µM | Activity (RXF 393): 44.09% | GI50 (SNB-75 [5]): 1900 nM | CC50 (SNB-75 [5]; [23]): > 100 µM | GI50 (KM12 [6]): 3000 nM | CC50 (KM12 [6]; [23]): > 100 µM | GI50 [7]: 9.1 µM | CC50 [7, 23]: > 100 µM | GI50 (NCI-H23): 4.4 µM | Activity (MDA-MB-231): 60.45% | Activity (HT-29 [8]): 47.62% | GI50 (T47D [9]): 3000 nM | CC50 (T47D [9]; [23]): > 100 µM | Activity (SNB-75 [10]): 62.74% | Activity (CCRF-CEM [11]): 21.08% | Activity (MDA-MB-468 [12]): 44.85% | Activity (EKVX): 33.14% | GI50 (SW-620): 5.2 µM | CC50 (SW-620; [23]): > 100 µM | Activity (A498): 12.65% | Activity (HL-60(TB) [13]): 33.76% | Activity (SK-MEL-5): 20.33% | Activity (KM12 [14]): 27.09% | Activity (IGROV-1 [15]): 48.69% | GI50 (HT-29 [16]): 3000 nM | CC50 (HT-29 [16]; [23]): > 100 µM | GI50 (DU-145): 4.6 µM | CC50 (DU-145; [23]): > 100 µM | GI50 (CCRF-CEM [17]): 2000 nM | CC50 (CCRF-CEM [17]; [23]): > 100 µM | Activity (T47D [18]): 30.04% | Activity (OVCAR-5): 101.76% | Activity (UACC-62 [19]): 36.62% | GI50 (HL-60(TB) [20]): 2000 nM | CC50 (HL-60(TB) [20]; [23]): > 100 µM | GI50 (NCI-H226): 20.8 µM | CC50 (NCI-H226; [23]): > 100 µM | Activity (MOLT-4): 19.03% | GI50 (UACC-62 [21]): 2100 nM | CC50 (UACC-62 [21]; [23]): > 100 µM | GI50 (U-251): 1400 nM | CC50 (U-251; [23]): > 100 µM | GI50 (NCI-H460): 2000 nM | CC50 (NCI-H460; [23]): > 100 µM | GI50 (MDA-MB-468 [22]): 2400 nM | CC50 (MDA-MB-468 [22]; [23]): > 100 µM
